Values after ≈ are worked out from the molar mass of the structure shown.

By MIC is commonly meant the smallest concentration in the dilution series that meets the test's criterion for growth inhibition.

The test system of assay [1] is Staphylococcus aureus. The assay is described as follows: Antimicrobial activity against intracellular beta-lactamase negative methicillin-susceptible Staphylococcus aureus ATCC 25923 infected in activated human THP-1 cells assessed as decrease in bacterial growth after 24 hrs at pH 7.4. Type of assay: functional, organism-based. The conditions noted are these: ATCC 25923, THP-1, 24 h. Summed up: (§1)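 THP-1 cells activated by 24-h culture with phorbol myristate acetate 2 mg/liter, then infected like unactivated THP-1. Cloxacillin dose range in mg/liter for 24 h. CFU per mg cell protein relative to the original inoculum, n = 3. Emin and Emax extrapolated from a Hill fit (slope 1), with EC50 as total drug; static concentration by graphical interpolation.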

In assay [2] the test system is Staphylococcus aureus. The assay is described as follows: Bacteriostatic activity against intracellular beta-lactamase negative methicillin-susceptible Staphylococcus aureus ATCC 25923 infected in activated human THP-1 cells assessed as decrease in bacterial growth after 24 hrs at pH 7.4. It is filed as functional. Summed up: as §1
In assay [3] the test system is Staphylococcus aureus. Briefly: Antimicrobial activity against intracellular hospital acquired methicillin-resistant Staphylococcus aureus ATCC 33591 infected in human keratinocytes assessed as decrease in bacterial count from original inoculum at high compound concentration after 24 hrs at pH 7.4. Type of assay: functional. The essentials:
(§2)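 Primary human skin keratinocytes or Calu-3 bronchial epithelial cells, given an inoculum of 5 × 10⁷ to 1 × 10⁸ bacteria/ml and 2 h for internalization. Post-phagocytosis load 1.5 × 10⁶ to 3.0 × 10⁶ CFU per mg cell protein. Cloxacillin dose range in mg/liter for 24 h, n = 3. Hill-derived Emin, Emax and EC50; static concentration interpolated.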

For assay [4], the system named is Staphylococcus aureus. The assay is described as follows: Antimicrobial activity against intracellular beta-lactamase negative methicillin-susceptible Staphylococcus aureus ATCC 25923 infected in human Calu3 cells assessed as decrease in bacterial count from original inoculum at high compound concentration after 24 hrs at pH 7.4. Type of assay: functional, Calu-3. The essentials:
as §2

The test system of assay [5] is Staphylococcus aureus. The assay is described as follows: Antimicrobial activity against hospital acquired methicillin-resistant Staphylococcus aureus ATCC 33591 infected in human THP-1 cells assessed as increase in bacterial count from original inoculum at low compound concentration after 24 hrs at pH 7.4. Type of assay: functional.
The subject of assay [6] is Staphylococcus aureus. The assay is described as follows: Antimicrobial activity against Panton-valentine leukocidin positive community acquired methicillin-resistant Staphylococcus aureus N4090440 obtained from wound infection of patient by broth microdilution method at pH 7.4. Type of assay: functional. The essentials:
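Minimal inhibitory concentration by broth microdilution at pH 7.4, read in mg/liter. The MRSA genotype was confirmed by mecA PCR, and the SCCmec subgroup was assigned by multiplex PCR.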
Background: In broth dilution the organism is exposed to a series of concentrations in liquid medium.

Assay [7] concerns Staphylococcus aureus. Briefly: Antimicrobial activity against hospital acquired methicillin-resistant Staphylococcus aureus ATCC 33591 by broth microdilution method at pH 5.5. It is filed as functional.
Assay [8] has as its system Staphylococcus aureus. The assay is described as follows: Antimicrobial activity against hospital acquired methicillin-resistant and vancomycin-intermediate Staphylococcus aureus NRS18 obtained from patient with wound, skin and soft tissue infection by broth microdilution method at pH 5.5. Type of assay: functional.
In assay [9] the test system is Staphylococcus aureus. Briefly: Antimicrobial activity against hospital acquired methicillin-resistant and vancomycin-intermediate Staphylococcus aureus NRS126 obtained from patient with bloodstream infection by broth microdilution method at pH 5.5. Type of assay: functional.
Assay [10] relates to Staphylococcus aureus. The assay is described as follows: Antimicrobial activity against hospital acquired methicillin-resistant and […] Staphylococcus aureus VRS2 obtained from patient with wound, skin and soft tissue infection by broth microdilution method at pH 5.5. It is filed as functional.
In assay [11] the test system is Staphylococcus aureus. The assay is described as follows: Antimicrobial activity against beta-lactamase negative methicillin-susceptible Staphylococcus aureus ATCC 25923 infected in human THP-1 cells assessed as increase in bacterial count from original inoculum at low compound concentration after 24 hrs at pH 5.5. It is filed as functional. The essentials:
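MSSA ATCC 25923 phagocytized by unactivated THP-1 macrophages; extracellular antibiotic from about 0.01× to 100× the broth MIC at pH 5.5, with gentamicin 0.5 mg/liter to block extracellular growth. CFU per mg cell protein counted at 24 h vs. original inoculum (n = 3). A Hill equation (slope factor 1) gives Emin/Emax, extrapolated to infinitely low/high concentration. Static concentration is read by graphical interpolation.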

Assay [12] deals with Staphylococcus aureus. Briefly: Antimicrobial activity against hospital acquired methicillin-resistant Staphylococcus aureus N4120032 obtained from wound infection of patient infected in human THP-1 cells assessed as increase in bacterial count from original inoculum at low compound concentration after 24 hrs at pH 5.5. Type of assay: functional. The essentials: (§3)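 Bacteria phagocytosed by unactivated human THP-1 macrophages, then incubated 24 h with extracellular antibiotic at about 0.01× to 100× the pH 5.5 broth MIC. CFU per mg cell protein counted against the original inoculum, n = 3. A Hill-equation fit (slope factor 1) gave Emin and Emax, extrapolated to infinitely low and high concentration, and EC50. Static concentration was graphically interpolated.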

Assay [13] has as its system Staphylococcus aureus. The assay is described as follows: Antimicrobial activity against hospital acquired methicillin-resistant Staphylococcus aureus N4120210 obtained from urinary tract infection of patient infected in human THP-1 cells assessed as increase in bacterial count from original inoculum at low compound concentration after 24 hrs at pH 5.5. Type of assay: functional, Urine. The essentials: as §3

Assay [14] concerns Staphylococcus aureus. The assay is described as follows: Antimicrobial activity against Panton-valentine leukocidin positive community acquired methicillin-resistant Staphylococcus aureus N4042228 infected in human THP-1 cells assessed as decrease in bacterial count from original inoculum at high compound concentration after 24 hrs at pH 5.5. It is filed as functional. The essentials:
as §3

Assay [15] deals with Staphylococcus aureus. Briefly: Antimicrobial activity against hospital acquired methicillin-resistant Staphylococcus aureus N4120210 obtained from urinary tract infection of patient infected in human THP-1 cells assessed as decrease in bacterial growth after 24 hrs at pH 5.5. The conditions noted are these: N4120210, THP-1, Urine. It is filed as functional, organism-based. The essentials: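 THP-1 macrophages were infected, then incubated 24 h with cloxacillin at extracellular concentrations from about 0.01× to 100× the MIC measured in broth at pH 5.5, with gentamicin 0.5 mg/liter to block extracellular growth. CFU per mg cell protein were counted as change from the original inoculum (n = 3). A Hill-equation fit gave Emax, EC50 (multiples of MIC) and static concentration.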

Assay [16] has as its system Staphylococcus aureus. Briefly: Antimicrobial activity against Panton-valentine leukocidin positive community acquired methicillin-resistant Staphylococcus aureus N4042228 infected in human THP-1 cells assessed as decrease in bacterial growth after 24 hrs at pH 5.5. Type of assay: functional, organism-based. The conditions noted are these: N4042228, THP-1, 24 h. The essentials: as §3

For assay [17], the system named is Staphylococcus aureus. Briefly: Antimicrobial activity against hospital acquired methicillin-resistant and vancomycin-intermediate Staphylococcus aureus NRS126 obtained from bloodstream infection of patient infected in human THP-1 cells assessed as decrease in bacterial growth after 24 hrs at pH 5.5. Type of assay: functional, organism-based. The conditions noted are these: NRS126, THP-1, 24 h. The essentials: as §3

Assay [18] relates to Staphylococcus aureus. The assay is described as follows: Antimicrobial activity against animal acquired methicillin-resistant Staphylococcus aureus N7112046 infected in human THP-1 cells assessed as decrease in bacterial growth after 24 hrs at pH 5.5. It is filed as functional, organism-based. The conditions noted are these: N7112046, THP-1, 24 h. The essentials:
as §3

Assay [19] deals with Staphylococcus aureus. Briefly: Bacteriostatic activity against hospital acquired methicillin-resistant Staphylococcus aureus ATCC 33591 infected in human THP-1 cells assessed as decrease in bacterial growth after 24 hrs at pH 5.5. It is filed as functional. The essentials: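 Human THP-1 macrophages infected with each S. aureus strain. Cloxacillin added extracellularly at about 0.01× to 100× the broth MIC measured at pH 5.5, with gentamicin 0.5 mg/liter to stop extracellular growth. Incubated 24 h. CFU counted per mg cell protein as change from the post-phagocytosis inoculum, n = 3. Emin, Emax and EC50 from a Hill fit; static concentration by graphical interpolation.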

The subject of assay [20] is Staphylococcus aureus. The assay is described as follows: Antimicrobial activity against intracellular hospital acquired methicillin-resistant Staphylococcus aureus ATCC 33591 infected in activated human THP-1 cells assessed as increase in bacterial count from original inoculum at low compound concentration after 24 hrs at pH 7.4. It is filed as functional. The essentials:
as §1

As for `Cc1onc(-c2ccccc2Cl)c1C(=O)N[C@@H]1C(=O)N2[C@@H]1SC(C)(C)[C@@H]2C(=O)O` [CLOXACILLIN], the EC50 in assay [1] was found to be 0.43 µg/mL (≈ 0.986 µM); in [15], 8.51 ×MIC; in assay [16] it was 10.8 ×MIC; in [17], 5.33 ×MIC; in assay [18], 6.99 ×MIC. The Activity in [2] stood at 1.3 mg/L; in assay [19], 17.8 ×MIC. Besides, the log10cfu was determined as 0.6 in [3]; 0.99 in [4]; 2.27 in assay [5]; 1.96 in [11]; 2.63 in assay [12]; 2.6 in assay [13]. The results for the log10cfu in assay [14] and in [20] were 0.63 and 2.15, respectively. Further, the MIC in assay [6] is 0.5 µg/mL (≈ 1.15 µM); in assay [7], 0.06 µg/mL (≈ 0.138 µM); in [8], 0.06 µg/mL (≈ 0.138 µM); in [9], 0.06 µg/mL (≈ 0.138 µM); in assay [10], 0.06 µg/mL (≈ 0.138 µM).

Values taken from ChEMBL document CHEMBL1649111, “Restoration of susceptibility of intracellular methicillin-resistant Staphylococcus aureus to beta-lactams: comparison of strains, cells, and antibiotics” (Antimicrob Agents Chemother, 2008).
